Reference: ChEMBL document CHEMBL4311977, “Design and synthesis of parthenolide and 5-fluorouracil conjugates as potential anticancer agents against drug resistant hepatocellular carcinoma” (Eur J Med Chem, 2019)
Where a name gives a salt, the structure may show the parent alone.

Assays:
Bel-7402 = test: Antiproliferative activity against human Bel7402 incubated for 72 hrs by MTT assay; type: functional, cell-based; settings: Bel-7402, 72 h
Summary of the method: (§1)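 Bel-7402 and its 5-FU-resistant subline were kept in RPMI-1640 with 10% FBS and 1% penicillin/streptomycin at 37 °C under 5% CO2. Cells were seeded at 5000 per well and left for 12 h, then exposed to a concentration series for 72 h. MTT stock (5 mg/mL) was added for 4 h and the product dissolved in DMSO. OD was read at 570 nm and IC50 obtained by curve fitting.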

Bel7402/5-FU [1] = test: Antiproliferative activity against human Bel7402/5-FU incubated for 72 hrs by MTT assay; type: functional, cell-based; summary of the method: as §1
Bel7402/5-FU [2] = test: Induction of apoptosis in human Bel7402/5-FU assessed as viable cells at 5 uM incubated for 48 hrs by annexinV-FITC/propidium iodide staining based flow cytometry (reference value: 96.9 %)
Bel7402/5-FU [3] = test: Induction of apoptosis in human Bel7402/5-FU assessed as necrotic cells at 5 uM incubated for 48 hrs by annexinV-FITC/propidium iodide staining based flow cytometry (reference value: 0.157 %)
Bel7402/5-FU [4] = test: Induction of apoptosis in human Bel7402/5-FU assessed as late apoptotic cells at 5 uM incubated for 48 hrs by annexinV-FITC/propidium iodide staining based flow cytometry (reference value: 0.945 %)
Bel7402/5-FU [5] = test: Induction of apoptosis in human Bel7402/5-FU assessed as early apoptotic cells at 5 uM incubated for 48 hrs by annexinV-FITC/propidium iodide staining based flow cytometry (reference value: 20.1 %)
[6] = Oral bioavailability in canine at 100 mg/kg; type: ADME, organism-based, Canis lupus familiaris; settings: dog, in vivo
[7] = Oral bioavailability in mouse at 100 mg/kg; type: ADME, organism-based; settings: in vivo

Row | SMILES | IC50 (Bel-7402) [µM] | IC50 (Bel7402/5-FU [1]) [µM] | further results
1 | C=C1C(=O)O[C@H]2[C@H]1CC/C(COC(=O)Cn1cc(F)c(=O)n(Cc3ccc(F)c(F)c3)c1=O)=C\CC[C@@]1(C)O[C@@H]21 | 2.7 | 4.48 | 
2 | C=C1C(=O)O[C@H]2[C@H]1CC/C(COC(=O)Cn1cc(F)c(=O)n(Cc3ccc(Cl)cc3)c1=O)=C\CC[C@@]1(C)O[C@@H]21 | 2.56 | 2.42 | 
3 | C=C1C(=O)O[C@H]2[C@H]1CC/C(COC(=O)Cn1cc(F)c(=O)n(Cc3ccc(Br)cc3)c1=O)=C\CC[C@@]1(C)O[C@@H]21 | 2.67 | 3.24 | 
4 | C=C1C(=O)O[C@H]2[C@H]1CC/C(COC(=O)Cn1cc(F)c(=O)n(C)c1=O)=C\CC[C@@]1(C)O[C@@H]21 | 9.4 | 11.7 | 
5 | C=C1C(=O)O[C@H]2[C@H]1CC/C(Cn1cc(Cn3cc(F)c(=O)[nH]c3=O)nn1)=C\CC[C@@]1(C)O[C@@H]21 | > 20 | > 20 | 
6 | C=C1C(=O)O[C@H]2[C@H]1CC/C(COC(=O)Cn1cc(F)c(=O)n(Cc3ccc([N+](=O)[O-])cc3)c1=O)=C\CC[C@@]1(C)O[C@@H]21 | 4.07 | 4.34 | 
7 | C=C1C(=O)O[C@H]2[C@H]1CC/C(COC(=O)CCC(=O)N1CCN(C(=O)Cn3cc(F)c(=O)[nH]c3=O)CC1)=C\CC[C@@]1(C)O[C@@H]21 | > 20 | > 20 | 
8 | C=C1C(=O)O[C@@H]2C3O[C@]3(C)CC/C=C(\C)CC[C@@H]12 (stereo partly drawn) | 8.62 | 13 | viability at 5 µM (Bel7402/5-FU [2]): 94.3%; Activity (Bel7402/5-FU [3]): 1.29%; Activity (Bel7402/5-FU [4]): 2.52%; Activity (Bel7402/5-FU [5]): 1.75%
9 | C=C1C(=O)O[C@H]2[C@H]1CC/C(COC(=O)Cn1cc(F)c(=O)n(Cc3cc(F)ccc3F)c1=O)=C\CC[C@@]1(C)O[C@@H]21 | 3.06 | 4.61 | 
10 | C/C1=C\CC[C@@]2(C)O[C@H]2[C@H]2OC(=O)[C@@H](CN(C)C)[C@@H]2CC1 |  |  | bioavailability [6]: 70%; bioavailability [7]: 70%
11 | COc1cccc2c1C(=O)c1c(O)c3c(c(O)c1C2=O)C[C@@](O)(C(=O)CO)C[C@@H]3O[C@H]1C[C@H](N)[C@H](O)[C@H](C)O1 [DOXORUBICIN HYDROCHLORIDE] |  | 8.36 | 
12 | C=C1C(=O)O[C@H]2[C@H]1CC/C(COC(=O)CCC(=O)NCCCCCCNC(=O)Cn1cc(F)c(=O)n(Cc3ccccc3)c1=O)=C\CC[C@@]1(C)O[C@@H]21 | 18.3 | 16.2 | 
13 | O=c1[nH]cc(F)c(=O)[nH]1 [FLUOROURACIL] | 7.36 | > 400 | viability at 5 µM (Bel7402/5-FU [2]): 27.4%; Activity (Bel7402/5-FU [3]): 2.164%; Activity (Bel7402/5-FU [4]): 0.073%; Activity (Bel7402/5-FU [5]): 1.85%
14 | C=C1C(=O)O[C@H]2[C@H]1CC/C(COC(=O)Cn1cc(F)c(=O)n(Cc3ccc(F)cc3F)c1=O)=C\CC[C@@]1(C)O[C@@H]21 | 3.67 | 5.01 | 
15 | C=C1C(=O)O[C@H]2[C@H]1CC/C(COC(=O)Cn1cc(F)c(=O)[nH]c1=O)=C\CC[C@@]1(C)O[C@@H]21 | > 20 | > 20 | 
16 | C=C1C(=O)O[C@H]2[C@H]1CC/C(COC(=O)Cn1cc(F)c(=O)n(Cc3ccccc3F)c1=O)=C\CC[C@@]1(C)O[C@@H]21 | 3.77 | 3.83 | 
17 | C=C1C(=O)O[C@H]2[C@H]1CC/C(COC(=O)CCC(=O)OCn1cc(F)c(=O)[nH]c1=O)=C\CC[C@@]1(C)O[C@@H]21 | > 20 | > 20 | 
18 | C=C1C(=O)O[C@H]2[C@H]1CC/C(Cn1cc(Cn3cc(F)c(=O)n(Cc4ccccc4)c3=O)nn1)=C\CC[C@@]1(C)O[C@@H]21 | 9.16 | 8.84 | 
19 | C=C1C(=O)O[C@H]2[C@H]1CC/C(COC(=O)Cn1cc(F)c(=O)n(Cc3cccc(F)c3)c1=O)=C\CC[C@@]1(C)O[C@@H]21 | 2.53 | 3.7 | 
20 | C=C1C(=O)O[C@H]2[C@H]1CC/C(COC(=O)Cn1cc(F)c(=O)n(Cc3ccc(F)cc3)c1=O)=C\CC[C@@]1(C)O[C@@H]21 | 2.73 |  | 
21 | C=C1C(=O)O[C@H]2[C@H]1CC/C(COC(=O)CCC(=O)N1CCN(C(=O)Cn3cc(F)c(=O)n(Cc4ccccc4)c3=O)CC1)=C\CC[C@@]1(C)O[C@@H]21 | > 20 | > 20 | 
22 | C=C1C(=O)O[C@H]2[C@H]1CC/C(COC(=O)Cn1cc(F)c(=O)n(Cc3ccccc3)c1=O)=C\CC[C@@]1(C)O[C@@H]21 | 3.98 | 4.27 | 
23 | C=C1C(=O)O[C@H]2[C@H]1CC/C(COC(=O)Cn1cc(F)c(=O)n(Cc3c(F)cccc3F)c1=O)=C\CC[C@@]1(C)O[C@@H]21 | 4.5 | 4.98 | 
24 | C=C1C(=O)O[C@H]2[C@H]1CC/C(COC(=O)Cn1cc(F)c(=O)n(CCC)c1=O)=C\CC[C@@]1(C)O[C@@H]21 | 8.58 | 9.11 | 
25 | C=C1C(=O)O[C@H]2[C@H]1CC/C(Cn1cc(Cn3cc(F)c(=O)n(Cc4ccc(F)cc4)c3=O)nn1)=C\CC[C@@]1(C)O[C@@H]21 | 4.91 | 4.86 | 
26 | C=C1C(=O)O[C@H]2[C@H]1CC/C(COC(=O)CCC(=O)NCCCCCCNC(=O)Cn1cc(F)c(=O)[nH]c1=O)=C\CC[C@@]1(C)O[C@@H]21 | > 20 | > 20 | 
